Here are results for 19 molecules from ChEMBL document CHEMBL1132551, “Selective inhibitors of glial GABA uptake: synthesis, absolute stereochemistry, and pharmacology of the enantiomers of 3-hydroxy-4-amino-4,5,6,7-tetrahydro-1,2-benzisoxazole (exo-THPO) and analogues” (J Med Chem, 1999).

Series [1] is filed under the species Mus musculus. As to the kind of experiment: Effect on glial GABA(1 uM) uptake was measured using astrocytes cultured from cerebral cortices of new born mice. The class given is functional, organism-based.
For series [2], the species on record is Mus musculus. The experiment in a line: Effect on neuronal GABA(1 uM) uptake was measured using neurons cultured from cerebral cortices of 15-day-old mouse embryos. The class given is functional, organism-based.
The species named for series [3] is Rattus norvegicus. As to the kind of experiment: Inhibition of GABA uptake into crude synaptosomes prepared from adult rat brain. The class given is functional. In short, it runs like this: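 Crude synaptosomes from adult rat brain were preincubated with inhibitor for 10 min at 20 °C. Uptake was then run at 0.05 μM GABA.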
A short description of series [4]: The apparent partition coefficient(D) in n-octanol-0.05 M phosphate buffer (pH 7.4) at 21 degree celsius. The class given is physicochemical. In short, it runs like this: (§1)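 Organic and aqueous phases were mutually saturated at 21 °C. Compound was dissolved in the aqueous buffer at (2–3) × 10^-5 M and shaken 10–15 min to equilibrium. Phases were separated by centrifugation for 3–5 min. Aqueous concentration before and after distribution was measured by HPLC, and D was reported as log D.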

Series [5] can be described thus: Hydrolysis was studied in 0.02 M phosphate buffer containing 80% human plasma (pH 7.4) at 37 degree celsius; stable. The class given is ADME, cell-free. In short, it runs like this: (§2)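 Initial compound concentration was (2–3) × 10^-5 M, held at 37 °C. Samples taken over time were deproteinized with EtOH and centrifuged 3–5 min. Supernatant was analyzed by RP-HPLC at 220 nm; half-life was derived from residual compound over time.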

The nature of series [6]: Hydrolysis was studied in 0.02 M aqueous phosphate buffer (pH 7.4) at 37 degree celsius; stable. Type of series: ADME. An outline of the steps: (§3)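 Prodrug stock in MeCN–H2O was added to prewarmed buffer, giving (2–3) × 10^-5 M final. Tubes were held at 37 ± 0.2 °C and sampled over time for RP-HPLC at 220 nm, quantified by peak area against standards. Pseudo-first-order rate constants came from slopes of log residual prodrug versus time, expressed as t1/2.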

Series [7] in a line: The apparent partition coefficient(D) in cyclohexane-0.05 M phosphate buffer (pH 7.4) at 21 degree celsius. The class given is physicochemical. In short, it runs like this:
as §1

The nature of series [8]: Hydrolysis was studied in 0.02 M phosphate buffer containing 80% human plasma (pH 7.4) at 37 degree celsius. The class given is ADME, cell-free. An outline of the steps:
as §2

The nature of series [9]: Hydrolysis was studied in 0.02 M aqueous phosphate buffer (pH 7.4) at 37 degree celsius. Type of series: ADME. An outline of the steps: as §3

SMILES strings stand for the structures. Bounds are passed on as bounds.

As a reminder, the IC50 is the concentration that gives 50% inhibition. Read a low IC50 as greater potency in that assay. On to `CN(C)C1CCCc2onc(O)c21` (stereo not drawn), for which the half-inhibitory concentration (IC50) in [1] was above 500 µM; in series [2] it was above 1000 µM; in series [3], 291 µM.

As to `OCCNC1CCCc2onc(O)c21` (stereo not drawn), the IC50 in series [1] is above 500 µM; in series [2], above 1000 µM; in series [3], 173 µM.

Broadly, the logD is the decadic logarithm of the distribution of all forms, ionised or not, between an organic phase and buffer at a given pH. For the molecule `CNC1CCCc2onc(O)c21` (stereo not drawn), the logD in series [4] was -2.3. The T1/2 result in series [5] and in series [6] was “stable” in each case. Also, the IC50 in series [1] was 28 µM; in [2] it was 423 µM; in series [3], 63 µM.

`Oc1noc2c1C(N1CCCC1)CCC2` (stereo not drawn): the IC50 in series [1] is above 500 µM; in series [2] it was above 1000 µM; in [3], 201 µM.

Regarding `N[C@@H]1CCCc2onc(O)c21`, the IC50 in series [1] was 281 µM; in [2], 681 µM; in series [3] it was 118 µM.

As for `CNC1CCCc2snc(O)c21` (stereo not drawn), the IC50 in series [1] was above 500 µM; in [2], above 1000 µM; in series [3], 242 µM.

`Oc1noc2c1CNCC2`: the figures for the IC50 in series [1], in series [2] and in series [3] were 268 µM, 530 µM and 162 µM, respectively.

`NC1CCCc2onc(O)c21` (stereo not drawn): the IC50 in series [1] was found to be 208 µM; in [2] it was 883 µM; in [3] it was 181 µM.

Take `CC(=O)OCCNC1CCCc2onc(O)c21` (stereo not drawn): the IC50 is above 500 µM in series [1], above 1000 µM in [2] and 125 µM in series [3].

Consider `CCNC1CCCc2onc(O)c21` (stereo not drawn), for which the IC50 worked out at 278 µM in series [1], 391 µM in series [2] and 105 µM in [3].

By half-life is commonly meant the time needed for the level to fall by half in the phase considered. Higher therefore signals slow loss. With `CNC1CCCc2on(COC(=O)C(C)(C)C)c(=O)c21` (stereo not drawn), the logD is -1.4 in [7] and 0.05 in [4]. Besides, the half-life came to 0.117 h in series [8] and 267 h in series [9].

For `CNC1CCCc2onc(OCOC(=O)C(C)(C)C)c21` (stereo not drawn), the logD is -0.17 in [7] and 0.65 in series [4]. For the same molecule, the figures for the half-life in series [8] and in series [9] were 0.25 h and 75 h, respectively.

`CN[C@H]1CCCc2onc(O)c21` yielded an IC50 in series [3] above 300 µM.

With `N[C@H]1CCCc2onc(O)c21`, the IC50 in series [3] was above 300 µM.

`CN[C@@H]1CCCc2onc(O)c21`: the figures for the 50% inhibitory concentration (IC50) in series [1], in [2] and in series [3] were 60 µM, 510 µM and 39 µM, respectively.

Consider `NC1CCCc2snc(O)c21` (stereo not drawn), for which the IC50 in [1] is above 500 µM; in [2], above 1000 µM; in series [3], 290 µM.

Take `C=CCNC1CCCc2onc(O)c21` (stereo not drawn): the results for the IC50 in [1], in series [2] and in series [3] were above 500 µM, above 1000 µM and 98 µM, respectively.

On to `O=C(O)[C@@H]1CCCNC1` [(R)-NIPECOTIC ACID], for which the IC50 was found to be 16 µM in series [1], 12 µM in series [2] and 5 µM in series [3].

With `O=C(O)C1=CCCNC1` [GUVACINE], the IC50 in series [1] stood at 29 µM; in series [2] it was 32 µM; in series [3], 12 µM.
